From ChEMBL document CHEMBL4837218, “Synthesis and in vitro antitumour activity of 4(R)-methyl-3-O-phosphonomethyl-α-l-threose nucleosides” (Eur J Med Chem, 2021)
The source made the active and inactive calls. The calls are words filed in the database; no cut-off is given here.

Columns and labels:
MGC-803 = experiment: Anticancer activity against human MGC-803 cells assessed as inhibition of cell growth measured after 72 hrs by MTT assay; format: functional, cell-based; conditions: MGC-803, 72 h
Method in brief: (§1)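 Cells seeded at 3000 exponentially growing cells/well and incubated 12 h at 37 °C. Medium then replaced with fresh medium containing graded compound concentrations for 72 h; 5-FU positive control. MTT (5 mg/mL solution) added for 4 h, formazan dissolved in DMSO, absorbance read at 570 nm (reference 630 nm). Relative percentage inhibition of viable cells calculated; IC50 reported as mean ± standard deviation.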

MDA-MB-231 [1] = experiment: Induction of apoptosis in human MDA-MB-231 cells assessed as increase in cleaved caspase 9 protein expression at 3 to 9 uM measured after 48 hrs by western blot analysis; format: functional, cell-based; conditions: dose 3-9 µM
Method in brief: (§2)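 MCF-7 and MDA-MB-231 breast cancer cells treated 48 h with a concentration series, then lysed for protein. SDS-PAGE on 5–15% gels, transfer to nitrocellulose. Blocked 2 h in 5% nonfat milk/PBS-0.1% Tween 20, primary antibodies overnight at 4 °C, biotin-conjugated secondary 1 h. X-ray film detection with densitometric quantification.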

MDA-MB-231 [2] = experiment: Induction of mitochondrial membrane potential loss in human MDA-MB-231 cells assessed as green fluorescence intensity at 9 uM measured after 48 hrs by JC1 staining-based flow cytometry analysis (reference value: 0.8%); format: functional
MCF7 [3] = experiment: Cell cycle arrest in human MCF7 cells assessed as accumulation at G2/M phase at 2 uM measured after 48 hrs by propidium iodide staining based flow cytometry (reference value: 0.01 %); format: functional
MCF7 [4] = experiment: Cell cycle arrest in human MCF7 cells assessed as accumulation at G2/M phase at 1 uM measured after 48 hrs by propidium iodide staining based flow cytometry (reference value: 0.01 %); format: functional
MCF7 [5] = experiment: Induction of apoptosis in human MCF7 cells assessed as early apoptotic cells at 1 uM measured after 48 hrs by Annexin V-FITC/propidium iodide staining based flow cytometric analysis (reference value: 3 %); format: functional
MDA-MB-231 [6] = experiment: Cell cycle arrest in human MDA-MB-231 cells assessed as accumulation at G1 phase at 9 uM measured after 48 hrs by propidium iodide staining based flow cytometry (reference value: 46.28%); format: functional
MCF7 [7] = experiment: Cell cycle arrest in human MCF7 cells assessed as accumulation at G1 phase at 2 uM measured after 48 hrs by propidium iodide staining based flow cytometry (reference value: 70.09 %); format: functional
MDA-MB-231 [8] = experiment: Induction of apoptosis in human MDA-MB-231 cells assessed as increase in Noxa protein expression at 3 to 9 uM measured after 48 hrs by western blot analysis; format: functional, cell-based; conditions: dose 3-9 µM; method in brief: as §2
MDA-MB-231 [9] = experiment: Inhibition of colony formation in human MDA-MB-231 cells incubated for 24 hrs followed by medium removal and measured after 7 days by crystal violet staining based assay; format: functional, cell-based; conditions: dose 3-9 µM
Method in brief: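 Cells seeded at 1 × 10³ per well in six-well plates and left overnight. Compound (DMSO solution) given in fresh medium for 24 h, then medium removed and plates grown another 7 days. Colonies washed with PBS, fixed in 4% paraformaldehyde 30 min, stained with 0.1% crystal violet 30 min, photographed and counted.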

MDA-MB-231 [10] = experiment: Induction of DNA damage in human MDA-MB-231 cells assessed as increase in Chk2 protein expression at 3 to 9 uM measured after 48 hrs by western blot analysis; format: functional, cell-based; conditions: dose 3-9 µM
Method in brief: (§3)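 Cells exposed to graded concentrations for 48 h, then proteins extracted. Run on SDS-PAGE (5–15% gels) and transferred to nitrocellulose. Blocked 2 h in 5% nonfat milk in PBS/0.1% Tween 20, primary antibody overnight at 4 °C, biotin-conjugated secondary 1 h. Visualized on X-ray film with densitometric quantitation; three independent experiments.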

MCF7 [11] = experiment: Induction of apoptosis in human MCF7 cells assessed as increase in cleaved caspase 3 protein expression at 4 uM measured after 48 hrs in presence of cdc25c inhibitor, NSC663284 by western blot analysis; format: functional, cell-based
Method in brief: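 Four arms per cell line: untreated, test compound, 0.3 µM NSC663284 alone, and combination. Proteins harvested after 48 h and resolved by SDS-PAGE on 5–15% gels, transferred to nitrocellulose. Blocked 2 h in milk/PBS-Tween, primary antibodies overnight at 4 °C, biotin-conjugated secondary. Read on X-ray film with densitometry.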

MCF7 [12] = experiment: Induction of G2/M phase cell cycle arrest in human MCF7 cells assessed as upregulation of p-cdc25c protein expression at 4 uM measured after 48 hrs in presence of cdc25c inhibitor, NSC663284 by western blot analysis; format: functional, cell-based
Method in brief: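 Four groups (untreated, test compound, 0.3 NSC663284, combination) treated 48 h before protein extraction. Lysates resolved by SDS-PAGE (5–15%) and blotted to nitrocellulose. Blocked 2 h in 5% milk/PBS-0.1% Tween 20, primary antibody overnight at 4 °C, biotinylated secondary 1 h. Detected on X-ray film and quantified by densitometry.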

SW-620 = experiment: Antiproliferative activity against human SW-620 cells assessed as cell growth inhibition measured after 72 hrs by MTT assay; format: functional, cell-based; conditions: SW-620, 72 h; method in brief: as §1
MCF7 [13] = experiment: Inhibition of PI3K/AKT signalling pathway in human MCF7 cells assessed as downregulation of 85ap-PI3K expression at 1 to 4 uM measured after 48 hrs by Western blot analysis; format: cell-based; conditions: dose 1-4 µM
Method in brief: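 After 48 h exposure to compound at several concentrations, cells collected and proteins extracted. SDS-PAGE on 5–15% gels, transfer to nitrocellulose, blocking 2 h in 5% nonfat milk in PBS/0.1% Tween 20, primary antibodies overnight at 4 °C, biotin-conjugated secondary 1 h. Detection on X-ray film; band densitometry.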

GES1 = experiment: Antiproliferative activity against human GES1 cells assessed as growth inhibition measured after 72 hrs by MTT assay; format: functional, cell-based; conditions: GES1, 72 h; method in brief: as §1
MDA-MB-231 [14] = experiment: Induction of DNA damage in human MDA-MB-231 cells assessed as increase in ATM protein expression at 3 to 9 uM measured after 48 hrs by western blot analysis; format: functional, cell-based; conditions: dose 3-9 µM; method in brief: as §3
MDA-MB-231 [15] = experiment: Induction of DNA damage in human MDA-MB-231 cells assessed as increase in Chk1 protein expression at 3 to 9 uM measured after 48 hrs by western blot analysis; format: functional, cell-based; conditions: dose 3-9 µM; method in brief: as §3
MCF7 [16] = experiment: Induction of apoptosis in human MCF7 cells assessed as late apoptotic cells at 1 uM measured after 48 hrs by Annexin V-FITC/propidium iodide staining based flow cytometric analysis (reference value: 0.6 %); format: functional
MCF7 [17] = experiment: Induction of mitochondrial membrane potential loss in human MCF7 cells assessed as green fluorescence intensity at 4 uM measured after 48 hrs by JC1 staining-based flow cytometry analysis (reference value: 8.1 %); format: functional
MCF7 [18] = experiment: Cell cycle arrest in human MCF7 cells assessed as accumulation at S phase at 1 uM measured after 48 hrs by propidium iodide staining based flow cytometry (reference value: 25.34 %); format: functional
MDA-MB-231 [19] = experiment: Induction of apoptosis in human MDA-MB-231 cells assessed as increase in cleaved PARP protein expression at 3 to 9 uM measured after 48 hrs by western blot analysis; format: functional, cell-based; conditions: dose 3-9 µM; method in brief: as §2
MDA-MB-231 [20] = experiment: Induction of apoptosis in human MDA-MB-231 cells assessed as late apoptotic cells at 3 uM measured after 48 hrs by Annexin V-FITC/propidium iodide staining based flow cytometric analysis (reference value: 0.3%); format: functional
MCF7 [21] = experiment: Induction of apoptosis in human MCF7 cells assessed as increase in Bad protein expression at 1 to 4 uM measured after 48 hrs by western blot analysis; format: functional, cell-based; conditions: dose 1-4 µM; method in brief: as §2

In the case of C[C@H]1O[C@@H](n2cnc3c(N)nc(F)nc32)[C@H](O)[C@H]1OCP(=O)([O-])[O-].[Na+].[Na+], the IC50 (MGC-803) is reported as 6.18 µM, the Activity (MDA-MB-231 [1]) is reported as “Active” and the Activity (MDA-MB-231 [2]) is reported as 63%. It also gave an Activity (MCF7 [3]) of 17.9%, an Activity (MCF7 [4]) of 16.26% and an Activity (MCF7 [5]) of 15.5%. The Activity (MDA-MB-231 [6]) was 33.66%, the Activity (MCF7 [7]) was 41.43% and the Activity (MDA-MB-231 [8]) was “Active”. The inhibition (MDA-MB-231 [9]) was “Dose-Dependent Effect”, the Activity (MDA-MB-231 [10]) was “Active” and the Activity (MCF7 [11]) was “inactive”. The Activity (MCF7 [12]) was “inactive”, the IC50 (SW-620) was 6.62 µM and the inhibition (MCF7 [13]) was “Active”. The IC50 (GES1) was 5.09 µM, the Activity (MDA-MB-231 [14]) was “Active” and the Activity (MDA-MB-231 [15]) was “Active”. It also gave an Activity (MCF7 [16]) of 4.6%, an Activity (MCF7 [17]) of 58.1% and an Activity (MCF7 [18]) of 18.63%. For the same molecule, the Activity (MDA-MB-231 [19]) was “Active”, the Activity (MDA-MB-231 [20]) was 13% and the Activity (MCF7 [21]) was “Active”.
